Laboratory results reported in PMC10374283 (Journal of medicinal chemistry, 2023).
pIC50: −log10 of the molar value. “Also recorded” adds a separate entry of the source.

Legend:
SARS-CoV-2 Nsp14 [1] = target: T1, SARS-CoV-2 Nsp14 (Severe acute respiratory syndrome coronavirus 2, UniProt P0DTD1); assay: biochemical; type: biochemical
Nsp14 = Nsp14 (Severe acute respiratory syndrome coronavirus 2, UniProt P0DTD1); assay: Assessment of covalent binding to Nsp14 by LC-MS; set-up: species or system SARS-CoV-2
In short: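 SARS-CoV-2 Nsp14 was E. coli-expressed with a His6-SUMO tag and purified after SUMO removal. Protein was incubated with a 20-fold molar excess of test compound for 2 h at room temperature (20 °C), then diluted in 0.1% formic acid. Separation used HPLC with a 5–95% acetonitrile/water gradient, followed by ESI time-of-flight mass spectrometry.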

SARS-CoV-2 = assay: Antiviral activity versus cell toxicity; type: cell-based
[2] = Colloidal aggregation by dynamic light scattering; type: physicochemical; conditions: for colloid-like particle formation by DLS: 50 mM KPi pH 7.0, 1% DMSO; for CAC relative to Nsp14 IC50: DLS CAC divided by Nsp14 IC50
SARS-CoV-2 Nsp14 [3] = target: T1, SARS-CoV-2 Nsp14; assay: Mechanism of action: IC50 at varying SAM and RNA concentrations; type: biochemical; conditions: varying SAM or RNA concentration
[4] = test system: malate dehydrogenase (MDH); assay: Aggregation counter-screen, malate dehydrogenase inhibition; type: biochemical; conditions: for inhibition of MDH: absence of detergent; for inhibition of MDH with detergent: with 0.01% Triton X-100
AmpC β-lactamase (AmpC) = AmpC β-lactamase (AmpC) (Escherichia coli, UniProt P00811); type: biochemical; conditions: for inhibition of AmpC: absence of detergent; for inhibition of AmpC with detergent: with 0.01% Triton X-100
SARS-CoV-2 Nsp14 [5] = target: T1, SARS-CoV-2 Nsp14; type: biochemical; conditions: preincubated at 10-fold IC50 for 1 h, diluted 100-fold
[6] = test system: panel of 30 human SAM-dependent MTases; assay: Selectivity panel of 30 human SAM-dependent protein and RNA MTases; type: biochemical; conditions: compounds at 10 μM, 30 human MTases
MDH or AmpC = assay: Aggregation counter-screen, enzyme not specified per compound; type: biochemical; conditions: for inhibition of MDH or AmpC: absence of detergent; for inhibition of MDH or AmpC with detergent: with 0.01% of detergent

Sequence of AmpC β-lactamase (AmpC) (P00811 20-377): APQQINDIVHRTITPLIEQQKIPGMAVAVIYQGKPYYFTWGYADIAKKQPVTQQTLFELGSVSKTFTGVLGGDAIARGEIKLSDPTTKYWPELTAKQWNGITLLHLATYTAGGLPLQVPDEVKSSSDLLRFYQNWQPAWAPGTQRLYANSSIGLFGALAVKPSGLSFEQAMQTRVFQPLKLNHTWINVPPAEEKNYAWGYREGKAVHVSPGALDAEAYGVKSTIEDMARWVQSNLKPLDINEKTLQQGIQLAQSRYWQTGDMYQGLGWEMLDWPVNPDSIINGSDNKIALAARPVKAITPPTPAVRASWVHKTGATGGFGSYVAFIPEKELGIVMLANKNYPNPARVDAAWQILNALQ

SMILES: CCC(=O)NCCC(=O)N1CCC(C2C(=O)Nc3cc(Cl)ccc32)CC1 (centres unmarked) [ZD160–68, N-(3-(4-(6-Chloro-2-oxoindolin-3-yl)piperidin-1-yl)-3-oxopropyl)-propionamide]
- Nsp14 enzymatic inhibition (in words) (SARS-CoV-2 Nsp14 [1]): inactive; also recorded: no enzymatic inhibition

SMILES: C=CC(=O)N(C)c1ccc(C(=O)Nc2ccc(-c3cn4ccsc4n3)cc2)cc1 [acryl41]
- covalent adduct formation with Nsp14 by mass spectrometry (Nsp14): did not form a measurable adduct by mass spectrometry

SMILES: C=CC(=O)NC[C@H](OC)C(=O)N1CCC(C2C(=O)Nc3cc(Cl)ccc32)CC1 (stereo partly drawn) [acryl42_10, N-((2S)-3-(4-(6-Chloro-2-oxoindolin-3-yl)piperidin-1-yl)-2-methoxy-3-oxopropyl)acrylamide]
- pIC50 (SARS-CoV-2 Nsp14 [1]): 5.15
- fold more potent than acryl42 (SARS-CoV-2 Nsp14 [1]; relative to parent acryl42): 4.5 fold
- antiviral activity versus cell toxicity (SARS-CoV-2): for none of them could we distinguish anti-viral activity from cell toxicity

SMILES: Cc1nc2ncc(-c3c[nH]nn3)cc2[nH]1 [‘0222, 2-Methyl-6-(1H-1,2,3-triazol-4-yl)-1H-imidazo[4,5-b]pyridine]
- colloid-like particle formation by DLS [2]: CACs at relevant concentrations

SMILES: Oc1ccccc1-c1ncnc2[nH]ccc12 [‘0683, 2-(7H-Pyrrolo[2,3-d]pyrimidin-4-yl)phenolv]
- ligand efficiency (LE) (SARS-CoV-2 Nsp14 [1]; from Nsp14 IC50): 0.42 kcal/heavy atom
- pattern of inhibition versus SAM and RNA (SARS-CoV-2 Nsp14 [3]): competitive and presumably reversible inhibitor of both SAM and RNA binding
- inhibition of MDH [4]: both MDH and AmpC
- inhibition of AmpC (AmpC β-lactamase (AmpC)): both MDH and AmpC
- antiviral activity versus cell toxicity (SARS-CoV-2): for none of them could we distinguish anti-viral activity from cell toxicity

SMILES: C=C(Cl)COC(=O)c1cnc2[nH]ccc2c1 [‘0741, 2-Chloroallyl 1H-pyrrolo[2,3-b]pyridine-5-carboxylate]
- inhibition of MDH [4]: inhibited MDH
- inhibition of MDH with detergent [4]: this effect was smaller

SMILES: CN(C)c1cncc(NC(=O)c2ccc(C=O)cc2O)c1 [‘1889, N-(5-(Dimethylamino)pyridin-3-yl)-4-formyl-2-hydroxybenza-mide]
- CAC relative to Nsp14 IC50 [2]: CAC five-fold higher than its Nsp14 IC50
- inhibition of MDH [4]: did not inhibit either counter-screening enzyme under any measured condition
- inhibition of AmpC (AmpC β-lactamase (AmpC)): did not inhibit either counter-screening enzyme under any measured condition

SMILES: N#Cc1ccc(NC(=O)c2cc(C=O)n3c2CCCC3)c2cc(O)ccc12 [‘1911, N-(4-Cyano-7-hydroxynaphthalen-1-yl)-3-formyl-5,6,7,8-tetra-hydroindolizine-1-carboxamide]
- reversibility of Nsp14 inhibition by jump/rapid dilution (SARS-CoV-2 Nsp14 [5]): little residual inhibition when diluted below its IC50
- covalent adduct formation with Nsp14 by mass spectrometry (Nsp14): did not increase the molecular mass of Nsp14
- colloid-like particle formation by DLS [2]: did form colloid-like particles by DLS at a relevant concentration
- inhibition of MDH [4]: did inhibit AmpC and MDH in the absence of Triton
- inhibition of MDH with detergent [4]: this inhibition disappeared
- inhibition of AmpC (AmpC β-lactamase (AmpC)): did inhibit AmpC and MDH in the absence of Triton
- inhibition of AmpC with detergent (AmpC β-lactamase (AmpC)): this inhibition disappeared
- inhibition of panel enzymes (>50% criterion) [6]: inhibiting only two histone MTases; also recorded: only hit two very closely related MTases
- antiviral activity versus cell toxicity (SARS-CoV-2): for none of them could we distinguish anti-viral activity from cell toxicity

SMILES: O=C(COC(=O)c1cc(-c2ccoc2)n[nH]1)Nc1ccc(Br)cc1 [‘1988, 2-((4-Bromophenyl)amino)-2-oxoethyl 3-(Furan-3-yl)-1H-pyra-zole-5-carboxylate]
- pIC50 (SARS-CoV-2 Nsp14 [1]): 5.22
- reversibility of Nsp14 inhibition by jump/rapid dilution (SARS-CoV-2 Nsp14 [5]): noncovalent inhibitor
- pattern of inhibition versus SAM and RNA (SARS-CoV-2 Nsp14 [3]): SAM- and RNA-competitive pattern of inhibition
- colloid-like particle formation by DLS [2]: formed colloid-like particles by DLS
- CAC relative to Nsp14 IC50 [2]: 10 fold
- inhibition of MDH [4]: inhibition of MDH was in a relevant range
- inhibition of MDH with detergent [4]: inhibition of both enzymes disappeared
- inhibition of AmpC with detergent (AmpC β-lactamase (AmpC)): inhibition of both enzymes disappeared
- inhibition of panel enzymes (>50% criterion) [6]: inhibiting nine enzymes more than 50%
- antiviral activity versus cell toxicity (SARS-CoV-2): for none of them could we distinguish anti-viral activity from cell toxicity

SMILES: Cc1c(C(=O)/C=C/c2ccc(O)c([N+](=O)[O-])c2)c(C#N)c2n1CCC2 [‘4824, (E)-6-(3-(4-Hydroxy-3-nitrophenyl)acryloyl)-5-methyl-2,3-dihydro-1H-pyrrolizine-7-carbonitrile]
- reversibility of Nsp14 inhibition by jump/rapid dilution (SARS-CoV-2 Nsp14 [5]): inhibition by ‘4824 is not due to the nitrile electrophile
- pattern of inhibition versus SAM and RNA (SARS-CoV-2 Nsp14 [3]): SAM- and RNA-competitive pattern of inhibition
- colloid-like particle formation by DLS [2]: did not form detectable particles by DLS
- inhibition of MDH [4]: did inhibit the counter-screening enzymes MDH and AmpC at relevant concentrations
- inhibition of MDH with detergent [4]: inhibition was largely or entirely eliminated
- inhibition of AmpC (AmpC β-lactamase (AmpC)): did inhibit the counter-screening enzymes MDH and AmpC at relevant concentrations
- inhibition of AmpC with detergent (AmpC β-lactamase (AmpC)): inhibition was largely or entirely eliminated
- inhibition of panel enzymes (>50% criterion) [6]: no inhibition greater than 50% for any enzyme in the panel; also recorded: Nsp14-selective

SMILES: Cc1cc(C(=O)Nc2cccc(N3CCNC3=O)c2C)sc1C=O [‘4975, 5-Formyl-4-methyl-N-(2-methyl-3-(2-oxoimidazolidin-1-yl)-phenyl)thiophene-2-carboxamide]
- antiviral activity versus cell toxicity (SARS-CoV-2): for none of them could we distinguish anti-viral activity from cell toxicity

SMILES: CC(C)SCn1cnc2cnn(C)c2c1=O [‘5604, 6-((Isopropylthio)methyl)-1-methyl-1H-pyrazolo[4,3-d]-pyrimidin-7(6H)-One]
- colloid-like particle formation by DLS [2]: CACs at relevant concentrations
- inhibition of MDH [4]: inhibited MDH

SMILES: O=C(NC1CSC1)c1ncnn2cccc12 [‘5763, N-(Thietan-3-yl)pyrrolo[2,1-f][1,2,4]triazine-4-carboxamide]
- colloid-like particle formation by DLS [2]: CACs at relevant concentrations

SMILES: Cn1ncc(N)c1-c1cc2ccccc2[nH]1 [‘6066, 5-(1H-Indol-2-yl)-1-methyl-1H-pyrazol-4-amine]
- colloid-like particle formation by DLS [2]: CACs at relevant concentrations

SMILES: N#Cc1c(C(=O)NCc2ccc(O)c([N+](=O)[O-])c2)[nH]c2ccccc12 [‘6943, 3-Cyano-N-(4-hydroxy-3-nitrobenzyl)-1H-indole-2-carboxamide]
- colloid-like particle formation by DLS [2]: did form colloid-like particles by DLS
- inhibition of MDH or AmpC (MDH or AmpC): inhibited MDH or AmpC at relevant concentrations
- inhibition of MDH or AmpC with detergent (MDH or AmpC): inhibition was largely eliminated

SMILES: Cn1c(C(=O)NCc2ccc(O)c([N+](=O)[O-])c2)c(Br)c2ccccc21 [‘6947, 3-Bromo-N-(4-hydroxy-3-nitrobenzyl)-1-methyl-1H-indole-2-carboxamide]
- colloid-like particle formation by DLS [2]: did form colloid-like particles by DLS
- inhibition of MDH or AmpC (MDH or AmpC): inhibited MDH or AmpC at relevant concentrations
- inhibition of MDH or AmpC with detergent (MDH or AmpC): inhibition was largely eliminated

SMILES: Cc1c(C(=O)/C=C/c2cc(Br)c(O)cc2F)c(C#N)c2n1CCC2 [‘6953, (E)-6-(3-(5-Bromo-2-fluoro-4-hydroxyphenyl)acryloyl)-5-methyl-2,3-dihydro-1H-pyrrolizine-7-carbonitrile]
- colloid-like particle formation by DLS [2]: did form colloid-like particles by DLS
- inhibition of MDH or AmpC (MDH or AmpC): inhibited MDH or AmpC at relevant concentrations
- inhibition of MDH or AmpC with detergent (MDH or AmpC): inhibition was largely eliminated

SMILES: Cn1c(=O)[nH]c2ncc(-c3cccc(C(=O)Nc4cccc(C#N)c4)c3)cc21 [‘9213, N-(3-Cyanophenyl)-3-(1-methyl-2-oxo-2,3-dihydro-1H-imidazo-[4,5-b]pyridin-6-yl)benzamide]
- enzyme inhibition at 30 and 50 μM (SARS-CoV-2 Nsp14 [1]; tested at 30 and 50 μM): more than 50%
- colloid-like particle formation by DLS [2]: did form colloid-like particles by DLS
